Each block holds one compound with its values, some of them ahead of it. Calls of active or inactive are those of the source. No cut-off for these calls is given here.
Tests used:
Cannabinoid receptor 1 [1] = target: T1, Cannabinoid receptor 1 (Homo sapiens, UniProt P21554); assay: biochemical; type: cell-based, HEK293
Cannabinoid receptor 1 [2] = target: T1, Cannabinoid receptor 1; assay: Antagonist activity at human CB1 receptor expressed in CHOK1 cells assessed as inhibition of forskolin-stimulated cAMP levels; type: functional, cell-based; conditions: CHO-K1
Outline: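 Incubated 20 min at 37 °C with graded agonist plus 3 µM forskolin (final), with or without a fixed antagonist concentration. cAMP measured by scintillation proximity assay. Kb from the agonist EC50 concentration ratio: pKb = log(CR−1) − log B.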

Cannabinoid receptor 2 = Cannabinoid receptor 2 (Homo sapiens, UniProt P34972); assay: Displacement of [3H][…] from human CB2 receptor expressed in HEK293 cells; type: cell-based
Outline: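 HEK 293 membranes expressing human CB-2 (3.3 µg protein) incubated with 0.3 nM [3H]CP 55940 and varying competitor concentrations. Binding buffer: 50 mM Tris pH 7.4, 2.5 mM EDTA, 5 mM MgCl2, 0.1% fatty-acid-free BSA; 90 min at 30 °C with shaking. Nonspecific binding defined with 10 µM WIN 55212-2. Filtered through GF/C plates, read by scintillation counting. Nonlinear regression; mean of two or more triplicate runs.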

Rattus norvegicus [3] = assay: Reduction of food intake in fasted-refed Wistar rat at 10 mg/kg, po after 0.5 to 4 hrs; type: functional; set-up: scale not given: the % may be the effect or the level left
Outline: (§1)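 Male Wistar rats, individually housed on mesh floors, 12-h/12-h light/dark cycle, fasted overnight (18 h). Single oral dose of vehicle or compound at 10 mg/kg (2 mL/kg), vehicle 30% cyclodextrin or PEG/MSA, 1 h before re-feeding. Cumulative food intake recorded at 30, 60, 90, 180 and 240 min, corrected for spillage. 10 rats per group; percent reduction versus vehicle.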

Rattus norvegicus [4] = assay: Reduction of body weight in Zucker fa/fa rat at 10 mg/kg, po after 8 days; type: functional; set-up: scale not given: the % may be the effect or the level left
Outline: (§2)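 Two-day baseline body weight and 24 h food and water intake, then weight-matched into groups. Daily oral dose of 1, 5 or 10 mg/kg suspension (2 mL/kg) before the nocturnal feeding phase. Body weight recorded daily; change versus vehicle-treated rats.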

[5] = Drug level in Wistar rat brain at 10 mg/kg, po after 2 hrs; type: ADME, organism-based; set-up: dose 10 mg/kg, route oral; conditions: read-out: Drug uptake
Outline: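 Brain levels measured 2 h after a 10 mg/kg oral dose to Wistar rats, within pharmacokinetic screening; oral vehicle was PEG/MSA suspension.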

[6] = Cmax in Wistar rat plasma at 10 mg/kg, po; type: ADME, organism-based; set-up: dose 10 mg/kg, route oral
Outline: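 Wistar rats dosed orally at 10 mg/kg, typically as a 30% cyclodextrin suspension or as a suspension in PEG400/25 mM methanesulfonic acid (80:20). Plasma levels sampled typically at 0.5, 1 and 2 h after dosing; Cmax taken from these time points.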

Rattus norvegicus [7] = assay: Effect on cumulative food intake in fasted-refed Wistar rat assessed as appetite suppression at 10 mg/kg, po; type: functional, organism-based; set-up: dose 10 mg/kg
Outline: as §1

Rattus norvegicus [8] = assay: Reduction of body weight in Zucker fa/fa rat at 5 mg/kg, po after 13 days; type: functional; set-up: scale not given: the % may be the effect or the level left
Outline: as §2

Rattus norvegicus [9] = assay: Reduction of food intake in fasted-refed Wistar rat at 10 mg/kg, po after 4 hrs; type: functional; set-up: scale not given: the % may be the effect or the level left
Outline: as §1

Rattus norvegicus [10] = assay: Reduction of body weight in Zucker fa/fa rat at 1 mg/kg, po after 13 days; type: functional, Zuker fa/fa; set-up: scale not given: the % may be the effect or the level left
Outline: as §2

Rattus norvegicus [11] = assay: Reduction of food intake in fasted-refed Wistar rat at 10 mg/kg, po after 3 hrs; type: functional; set-up: scale not given: the % may be the effect or the level left
Outline: as §1

Rattus norvegicus [12] = assay: Reduction of food intake in fasted-refed Wistar rat at 10 mg/kg, po after 0.5 hrs; type: functional; set-up: scale not given: the % may be the effect or the level left
Outline: as §1

Rattus norvegicus [13] = assay: Reduction of food intake in fasted-refed Wistar rat at 10 mg/kg, po after 1 hr; type: functional; set-up: scale not given: the % may be the effect or the level left
Outline: as §1

Rattus norvegicus [14] = assay: Reduction of body weight in Zucker fa/fa rat at 10 mg/kg, po after 13 days; type: functional; set-up: scale not given: the % may be the effect or the level left
Outline: as §2

Rattus norvegicus [15] = assay: Reduction of food intake in fasted-refed Wistar rat at 10 mg/kg, po after 1.5 hrs; type: functional; set-up: scale not given: the % may be the effect or the level left
Outline: as §1

T1 sequence (P21554 whole entry): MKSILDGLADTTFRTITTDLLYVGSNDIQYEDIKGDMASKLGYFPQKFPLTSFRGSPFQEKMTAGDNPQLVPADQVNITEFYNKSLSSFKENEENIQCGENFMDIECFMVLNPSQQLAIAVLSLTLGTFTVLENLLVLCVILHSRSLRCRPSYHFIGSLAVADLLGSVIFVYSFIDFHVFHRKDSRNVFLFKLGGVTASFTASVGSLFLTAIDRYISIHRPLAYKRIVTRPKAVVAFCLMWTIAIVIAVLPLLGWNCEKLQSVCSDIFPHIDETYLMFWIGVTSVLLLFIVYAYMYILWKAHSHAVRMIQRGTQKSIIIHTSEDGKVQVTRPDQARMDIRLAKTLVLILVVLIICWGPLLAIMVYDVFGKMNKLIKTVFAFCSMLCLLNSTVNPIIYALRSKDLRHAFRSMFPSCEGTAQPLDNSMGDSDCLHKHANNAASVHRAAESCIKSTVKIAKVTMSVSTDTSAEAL
Cannabinoid receptor 2, sequence (P34972 whole entry): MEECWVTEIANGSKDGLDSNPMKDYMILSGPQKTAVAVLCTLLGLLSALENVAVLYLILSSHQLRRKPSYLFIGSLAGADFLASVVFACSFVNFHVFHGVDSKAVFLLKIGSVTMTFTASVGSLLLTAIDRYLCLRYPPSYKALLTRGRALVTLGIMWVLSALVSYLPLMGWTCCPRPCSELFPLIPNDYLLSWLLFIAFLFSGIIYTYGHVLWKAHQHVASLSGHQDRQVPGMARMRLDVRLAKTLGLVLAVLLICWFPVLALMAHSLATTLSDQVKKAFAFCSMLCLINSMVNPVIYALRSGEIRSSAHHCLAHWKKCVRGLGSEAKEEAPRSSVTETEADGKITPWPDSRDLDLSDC

SMILES: COc1ccc(-n2cc(C(=O)NC3CCCCC3)nc2-c2ccc(Cl)cc2Cl)cc1
Ki (Cannabinoid receptor 1 [1]): 4.9 nM

SMILES: COc1ccc(-n2cc(C(=O)NC3CCCCC3)nc2-c2ccccc2Cl)cc1
Ki (Cannabinoid receptor 1 [1]): 9 nM

Ki (Cannabinoid receptor 1 [1]): 1100 nM
SMILES: O=C(NC1CCCCC1)c1cn(-c2cccnc2)c(-c2ccccc2Cl)n1

Kb (Cannabinoid receptor 1 [2]): 1.4 nM | Ki (Cannabinoid receptor 2): 2700 nM | Ki (Cannabinoid receptor 1 [1]): 5.7 nM
SMILES: CCCc1c(C(=O)N[C@H]2CCCC[C@@H]2O)nc(-c2ccccc2Cl)n1-c1ccc(Cl)cc1

SMILES: O=C(NC1CCCCC1O)c1cn(-c2ccc(Cl)cc2)c(-c2ccc(Cl)cc2Cl)n1 (racemic)
Kb (Cannabinoid receptor 1 [2]): 4.4 nM | Ki (Cannabinoid receptor 2): 1100 nM | Ki (Cannabinoid receptor 1 [1]): 22 nM | Activity (Rattus norvegicus [3]): 21%

Ki (Cannabinoid receptor 1 [1]): 1.9 nM
SMILES: Cc1ccc(-n2cc(C(=O)NC3CCCCC3)nc2-c2ccc(Cl)cc2Cl)cc1

SMILES: Cc1c(C(=O)NN2CCCCC2)nn(-c2ccc(Cl)cc2Cl)c1-c1ccc(Cl)cc1 [RIMONABANT]
Activity (Rattus norvegicus [4]): 6.5%

SMILES: O=C(N[C@H]1CCC[C@@H]1O)c1cn(-c2ccc(Cl)cc2)c(-c2ccccc2Cl)n1
concentration at 2 h [5]: 330 nM | Kb (Cannabinoid receptor 1 [2]): 9.7 nM | Cmax [6]: 2110 nM | Ki (Cannabinoid receptor 2): 6300 nM | Ki (Cannabinoid receptor 1 [1]): 29 nM | Activity (Rattus norvegicus [3]): 26%

Ki (Cannabinoid receptor 1 [1]): 270 nM
SMILES: N[C@H]1CCCC[C@@H]1NC(=O)c1cn(-c2ccc(Cl)cc2)c(-c2ccc(Cl)cc2Cl)n1

SMILES: CC1CCC(n2cc(C(=O)NC3CCCCC3)nc2-c2ccccc2Cl)CC1 (stereo not given)
Ki (Cannabinoid receptor 1 [1]): 17 nM

SMILES: Cc1ccccc1-c1nc(C(=O)NC2CCCCC2)cn1-c1ccc(Cl)cc1
Kb (Cannabinoid receptor 1 [2]): 7.3 nM | Ki (Cannabinoid receptor 2): > 1000 nM | Ki (Cannabinoid receptor 1 [1]): 21 nM

Ki (Cannabinoid receptor 1 [1]): 6.9 nM
SMILES: Cc1c(C(=O)N[C@H]2CCCC[C@@H]2O)nc(-c2ccccc2Cl)n1-c1ccc(Cl)cc1

Ki (Cannabinoid receptor 1 [1]): 18 nM
SMILES: CC(C)c1c(C(=O)N[C@H]2CCCC[C@@H]2O)nc(-c2ccccc2Cl)n1-c1ccc(Cl)cc1

Ki (Cannabinoid receptor 1 [1]): 34 nM
SMILES: CN(C(=O)c1cn(-c2ccc(Cl)cc2)c(-c2ccccc2Cl)n1)C1CCCCC1

Ki (Cannabinoid receptor 2): 2300 nM
SMILES: CCc1c(C(=O)N[C@H]2CCCC[C@@H]2O)nc(-c2ccccc2Cl)n1-c1ccc(Cl)cc1

Ki (Cannabinoid receptor 1 [1]): 940 nM
SMILES: N[C@@H]1CCCC[C@H]1NC(=O)c1cn(-c2ccc(Cl)cc2)c(-c2ccc(Cl)cc2Cl)n1

SMILES: CCCCc1c(C(=O)N[C@H]2CCCC[C@@H]2O)nc(-c2ccccc2Cl)n1-c1ccc(Cl)cc1
Ki (Cannabinoid receptor 1 [1]): 10 nM

Kb (Cannabinoid receptor 1 [2]): 11 nM | Ki (Cannabinoid receptor 2): 2300 nM | Ki (Cannabinoid receptor 1 [1]): 2.2 nM
SMILES: O=C(NC1CCCCC1)c1cn(-c2ccc(Cl)cc2)c(-c2ccccc2Cl)n1

SMILES: O=C(N[C@H]1CCCC[C@@H]1O)c1cn(-c2ccc(Cl)cc2)c(-c2ccccc2Cl)n1
concentration at 2 h [5]: 110 nM | Kb (Cannabinoid receptor 1 [2]): 7.1 nM | Cmax [6]: 1640 nM | Ki (Cannabinoid receptor 2): 5300 nM | Ki (Cannabinoid receptor 1 [1]): 29 nM | Activity (Rattus norvegicus [3]): 34%

SMILES: O=C(NC1CCCCC1)c1cn(-c2ccc(Cl)cc2)c(-c2ccc(Cl)cc2Cl)n1
Kb (Cannabinoid receptor 1 [2]): 18 nM | Cmax [6]: 50 nM | Activity (Rattus norvegicus [7]): inactive | Ki (Cannabinoid receptor 2): 240 nM | Ki (Cannabinoid receptor 1 [1]): 3.9 nM

Ki (Cannabinoid receptor 1 [1]): 41 nM
SMILES: O=C(N[C@H]1Cc2ccccc2[C@@H]1O)c1cn(-c2ccc(Cl)cc2)c(-c2ccccc2Cl)n1 (racemic)

SMILES: O=C(NC1CCCCC1)c1cn(-c2ccc(Cl)cc2)c(-c2ccc(F)cc2F)n1
Ki (Cannabinoid receptor 1 [1]): 36 nM

SMILES: O=C(N[C@@H]1c2ccccc2C[C@@H]1O)c1cn(-c2ccc(Cl)cc2)c(-c2ccccc2Cl)n1
Kb (Cannabinoid receptor 1 [2]): 9.2 nM | Ki (Cannabinoid receptor 2): 5100 nM | Ki (Cannabinoid receptor 1 [1]): 18 nM

SMILES: Cc1ccc(-n2cc(C(=O)NC3CCCCC3)nc2-c2ccccc2Cl)cc1
Ki (Cannabinoid receptor 1 [1]): 4.6 nM

SMILES: O=C(NC1CCCCC1)c1cn(-c2ccc(Cl)cc2)c(-c2ccccc2)n1
Ki (Cannabinoid receptor 1 [1]): 130 nM

Ki (Cannabinoid receptor 1 [1]): 17 nM
SMILES: O=C(N[C@H]1Cc2ccccc2[C@H]1O)c1cn(-c2ccc(Cl)cc2)c(-c2ccccc2Cl)n1 (racemic)

Ki (Cannabinoid receptor 1 [1]): 95 nM
SMILES: COc1ccccc1-c1nc(C(=O)NC2CCCCC2)cn1-c1ccc(Cl)cc1

Ki (Cannabinoid receptor 1 [1]): 920 nM
SMILES: CN[C@@H]1CCCC[C@H]1NC(=O)c1cn(-c2ccc(Cl)cc2)c(-c2ccc(Cl)cc2Cl)n1

Ki (Cannabinoid receptor 1 [1]): 25 nM
SMILES: O=C(NC1CCCCC1)c1cn(-c2ccc(Cl)cc2)c(-c2cc(Cl)ccc2Cl)n1

SMILES: CCc1ccccc1-c1nc(C(=O)NC2CCCCC2)cn1-c1ccc(Cl)cc1
Ki (Cannabinoid receptor 1 [1]): 39 nM

Ki (Cannabinoid receptor 1 [1]): 19 nM
SMILES: O=C(N[C@H]1CCCC[C@@H]1O)c1nc(-c2ccccc2Cl)n(-c2ccc(Cl)cc2)c1Br

SMILES: O=C(NC1CCCCC1)c1cn(-c2ccc(F)cc2)c(-c2ccc(Cl)cc2Cl)n1
Ki (Cannabinoid receptor 1 [1]): 8.2 nM

SMILES: O=C(N[C@H]1c2ccccc2C[C@@H]1O)c1cn(-c2ccc(Cl)cc2)c(-c2ccccc2Cl)n1 (racemic)
Ki (Cannabinoid receptor 1 [1]): 22 nM

SMILES: Cc1ccc(-c2nc(C(=O)NC3CCCCC3)cn2-c2ccc(Cl)cc2)c(C)c1
Ki (Cannabinoid receptor 1 [1]): 7.2 nM

Ki (Cannabinoid receptor 1 [1]): 20 nM
SMILES: O=C(NC1CCCCC1)c1cn(-c2ccc(F)cc2)c(-c2ccccc2Cl)n1

SMILES: O=C(N[C@H]1c2ccccc2C[C@H]1O)c1cn(-c2ccc(Cl)cc2)c(-c2ccccc2Cl)n1
Kb (Cannabinoid receptor 1 [2]): 2.2 nM | Ki (Cannabinoid receptor 2): 1200 nM | Ki (Cannabinoid receptor 1 [1]): 6.3 nM

Ki (Cannabinoid receptor 1 [1]): 75 nM
SMILES: O=C(N[C@@H]1CCC[C@H]1O)c1cn(-c2ccc(Cl)cc2)c(-c2ccccc2Cl)n1

Kb (Cannabinoid receptor 1 [2]): 22 nM | Ki (Cannabinoid receptor 1 [1]): 97 nM
SMILES: O=C(N[C@@H]1CCCC[C@H]1O)c1cn(-c2ccc(Cl)cc2)c(-c2ccccc2Cl)n1

Ki (Cannabinoid receptor 1 [1]): 620 nM
SMILES: CN[C@H]1CCCC[C@@H]1NC(=O)c1cn(-c2ccc(Cl)cc2)c(-c2ccc(Cl)cc2Cl)n1

SMILES: CCc1c(C(=O)N[C@H]2CCCC[C@@H]2O)nc(-c2ccccc2Cl)n1-c1ccc(Br)cc1
Activity (Rattus norvegicus [8]): -6.1% | Kb (Cannabinoid receptor 1 [2]): 13 nM | Activity (Rattus norvegicus [9]): 35% | Activity (Rattus norvegicus [10]): -1.9% | Cmax [6]: 2100 nM | Activity (Rattus norvegicus [11]): 52% | Activity (Rattus norvegicus [12]): 63% | Activity (Rattus norvegicus [13]): 64% | Activity (Rattus norvegicus [4]): 5.6% | Activity (Rattus norvegicus [14]): -10.6% | Activity (Rattus norvegicus [15]): 62% | Ki (Cannabinoid receptor 2): 2700 nM | Ki (Cannabinoid receptor 1 [1]): 3.7 nM

Source: ChEMBL document CHEMBL1144643, “Optimization of imidazole amide derivatives as cannabinoid-1 receptor antagonists for the treatment of obesity” (Bioorg Med Chem Lett, 2007)
